# This excerpt belongs to a sample that is enriched for hits.
# YB-1 expr inh: YB-1 expression inhibition | hit rate 0.37% among 30,000 | U2OS, qRT-PCR YB-1 vs CDIP delta delta Cp, 16 h; stronger effect = higher value; zero = DMSO, each unit about twofold | delta delta Cp (YB-1 minus CDIP) (test concentration not listed);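 active = delta delta Cp rounded down to an integer at or above 3, about 3 SD of DMSO wells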;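 note: higher means less YB-1 transcript or more CDIP transcript relative to DMSO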
# INS-1E ATP HTS: preserves ATP levels in cytokine-treated INS-1E cells; hit rate 0.1% among 20,000; INS-1E cytokine-induced death, ATP luminescence, 48 h; normalised: neutral wells 0, positive control 100; protection from cytokine-induced ATP loss, % at 10 µM;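 active = mean replicate protection from cytokine-induced ATP loss at least 50% and at least 75% of replicates each reaching 50%; inconclusive = meets only one of the two criteria, mean or replicate share; inactive = fails both the mean and replicate share criteria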
#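 Assay system – rat INS-1E insulinoma cell line · Quantity – 8000 cells per well · Buffer or medium – RPMI without phenol red, 5% FBS · Schedule – 48 h co-treatment, 10 min post-lysis read · Technique – luminescent ATP assay (CellTiter-Glo)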
# T cruzi HTS: blocks T. cruzi growth inside host cells; intracellular Trypanosoma cruzi in host cells, plate reader; activity score (inhibition), % at 5.01 µM; hit rate 4.9% among 22,000; AID 651903; in the data active = activity score above about 55%; inconclusive = no clear call, values can overlap the other calls;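 note: parasites and compound incubated about four days before reading; 0% = median of neutral control wells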
# * = called active by the depositor; ? = inconclusive; / = no result shown.
SMILES,YB-1 expr inh,INS-1E ATP HTS,T cruzi HTS
COc1ccc(CNC(=O)Nc2ncc([N+](=O)[O-])s2)cc1,-0.43,/,/
Cc1ccc(SC(=O)c2c(C)noc2COc2ccccc2)cc1,0.697,/,/
COc1ccc(S(=O)(=O)Nc2ccc3c(c2)C(=O)N([C@H](C)CO)C[C@@H](C)[C@@H](CN(C)Cc2ccc(Oc4ccccc4)cc2)O3)cc1,-0.419,-13.8,-12.1
C[C@@H]1CN([C@H](C)CO)C(=O)c2cccc(NC(=O)C3CC3)c2O[C@@H]1CN(C)Cc1ccc(Oc2ccccc2)cc1,0.111,-23.9,-8.0
C[C@H]1CN([C@@H](C)CO)C(=O)c2cccc(NC(=O)c3ccc(-c4nccs4)cc3)c2O[C@@H]1CN(C)Cc1ccc(-c2ccccc2)cc1,-0.402,-29.1,70.3*
C[C@H](CO)N1C[C@H](C)[C@@H](CN(C)C(=O)Nc2ccc(F)cc2)Oc2c(NC(=O)Nc3ccc(C(F)(F)F)cc3)cccc2C1=O,0.201,-8.1,4.8
Cc1ccccc1C(=O)N1N=C(c2ccc(Br)cc2)CC1c1nc2ccccc2[nH]1 (centres undefined),-0.247,/,/
Cc1cc(-c2ccccc2)nc2c1/C(=N\O)CC(C)(C)C2,-0.501,/,/
COc1ccc(S(=O)(=O)N(C)C[C@H]2Oc3c(NC(=O)Nc4ccc(C(F)(F)F)cc4)cccc3C(=O)N([C@@H](C)CO)C[C@@H]2C)cc1,-0.166,-38.9,69.8*
C[C@@H]1CN([C@@H](C)CO)C(=O)c2cccc(NC(=O)C3CCCCC3)c2O[C@H]1CN(C)Cc1ccc(Oc2ccccc2)cc1,-0.122,-94.7,65.6*
CCC(Sc1nnnn1-c1ccccc1)C(=O)Nc1sc2c(c1C#N)CCCC2 (centres undefined),0.182,/,/
C[C@H]1CN([C@@H](C)CO)C(=O)c2cccc(NC(=O)c3cnccn3)c2O[C@@H]1CN(C)Cc1ccc(Cl)c(Cl)c1,-0.245,-8.2,-11.2
COc1ccc(NC(=O)Nc2cccc3c2O[C@@H](CN(C)Cc2ccc(C(=O)Nc4ccccc4N)cc2)[C@H](C)CN([C@@H](C)CO)C3=O)cc1,-0.789,-1.9,77.4*
C[C@@H]1CN([C@H](C)CO)C(=O)Cc2cc(NC(=O)Nc3ccc(C(F)(F)F)cc3)ccc2O[C@@H]1CN(C)Cc1ccccc1,0.188,-32.1,69.2*
Nc1cc(=O)nc(SCC(=O)NCc2ccccc2)n1-c1ccccc1,-0.178,/,/
C[C@@H]1CN([C@H](C)CO)C(=O)c2cccc(NC(=O)NC3CCCCC3)c2O[C@@H]1CN(C)Cc1ccc(-c2ccccc2)cc1,-0.21,-32.1,70.2*
Cc1ccc2nc(S/C=C/C(=O)c3ccccc3)[nH]c2c1,-0.344,/,/
S=C(NCCc1ccccc1)N1CCc2ccccc21,-0.693,/,/
C[C@H](CO)N1C[C@H](C)[C@H](CN(C)S(=O)(=O)c2ccc(F)cc2)Oc2ccc(NC(=O)Nc3ccc(F)cc3)cc2CC1=O,0.76,-6.6,23.1
Cc1noc(C)c1S(=O)(=O)Nc1ccc2c(c1)C(=O)N([C@@H](C)CO)C[C@H](C)[C@H](CN(C)Cc1ccc(Cl)c(Cl)c1)O2,-0.0195,-11.6,62.4*
C[C@@H]1CN([C@@H](C)CO)C(=O)c2cccc(NC(=O)NC3CCCCC3)c2O[C@@H]1CN(C)Cc1ccc(Oc2ccccc2)cc1,0.0863,-53.3,63.8*
O=C(N/N=C/c1cc(Br)cc(Br)c1O)c1ccccc1O,-0.0454,-125.3,83.1*
CC(=O)O[C@@]1(C)C[C@@H](O)[C@@H]2C=CO[C@@H](O[C@@H]3O[C@H](CO)[C@@H](O)[C@H](O)[C@H]3O)[C@@H]21,0.225,/,/
COc1ccc(S(=O)(=O)Nc2ccc3c(c2)C(=O)N([C@H](C)CO)C[C@@H](C)[C@H](CN(C)Cc2ccc(Oc4ccccc4)cc2)O3)cc1,0.163,-26.1,32.2
Cc1ccc(S(=O)(=O)Nc2ccc3c(c2)CC(=O)N([C@H](C)CO)C[C@@H](C)[C@@H](CN(C)S(=O)(=O)c2ccccc2)O3)cc1,-0.306,1.5,69.1*
SMILES,YB-1 expr inh,INS-1E ATP HTS,T cruzi HTS
C[C@H]1CN([C@@H](C)CO)C(=O)c2cccc(NC(=O)Nc3cccc4ccccc34)c2O[C@H]1CN(C)C(=O)Nc1ccc(C(F)(F)F)cc1,0.00569,-29.1,63.2*
C[C@H]1CN([C@@H](C)CO)C(=O)Cc2cc(NS(=O)(=O)c3ccc(F)cc3)ccc2O[C@@H]1CN(C)S(=O)(=O)c1ccc(Cl)cc1,-0.0376,8.1,3.4
O=C(N/N=C/c1cc(Br)cc(Br)c1O)c1ccccn1,-0.176,-42.4,78.3*
C[C@H](CO)N1C[C@H](C)[C@@H](CN(C)Cc2ccc(-c3ccccc3)cc2)Oc2ccc(NC(=O)Nc3ccc(C(F)(F)F)cc3)cc2C1=O,0.0327,-20.4,22.7
C[C@H]1CN([C@@H](C)CO)C(=O)Cc2cc(NC(=O)CCC(F)(F)F)ccc2O[C@@H]1CN(C)Cc1ccc(C(F)(F)F)cc1,-0.333,-1.2,64.5*
C[C@@H]1CN([C@H](C)CO)C(=O)c2cccc(NC(=O)c3ccncc3)c2O[C@@H]1CN(C)Cc1ccc(Cl)c(Cl)c1,-0.0166,-6.9,75.6*
Cc1ccc(S(=O)(=O)N(C)C[C@H]2Oc3ccc(NC(=O)Nc4ccc(C(F)(F)F)cc4)cc3CC(=O)N([C@@H](C)CO)C[C@@H]2C)cc1,-0.479,-4.6,1.6
CCOC(=O)c1c(N(C)C)ccc(C2C=CNC(=O)N2)c1C (centres undefined),-0.502,/,/
COC(=O)C1=C(NC(=O)c2ccc(S(=O)(=O)N3CCOCC3)cc2)CCS1,-2.1,/,/
C[C@@H]1CN([C@H](C)CO)C(=O)c2cccc(NC(=O)c3cnccn3)c2O[C@H]1CN(C)Cc1ccc(C(F)(F)F)cc1,0.252,-3.6,-2.8
C=C1CC[C@H]2[C@](C)(CCC[C@]2(C)C(=O)OC)[C@H]1CC/C(C)=C/C(=O)O,-0.469,/,/
CCN(CC)C(=S)Oc1ccc(I)cc1,0.178,/,/
COc1ccc(NC(=O)Nc2ccc3c(c2)CC(=O)N([C@@H](C)CO)C[C@H](C)[C@@H](CN(C)Cc2ccc(Oc4ccccc4)cc2)O3)cc1,0.393,-39.6,62.5*
C[C@H](CO)N1C[C@H](C)[C@H](CN(C)Cc2ccncc2)Oc2ccc(NC(=O)Nc3ccc(C(F)(F)F)cc3)cc2CC1=O,0.0906,-19.2,61.0*
C[C@H]1CN([C@@H](C)CO)C(=O)c2cc(NS(=O)(=O)c3cccs3)ccc2O[C@H]1CN(C)Cc1ccccc1,-0.0223,-4.9,5.9
C[C@H]1CN([C@@H](C)CO)C(=O)Cc2cc(NS(=O)(=O)c3ccc(Cl)cc3)ccc2O[C@H]1CN(C)S(=O)(=O)c1ccccc1,-0.0532,6.8,-2.4
C[C@@H]1CN([C@@H](C)CO)C(=O)c2cc(NC(=O)Nc3ccc(C(F)(F)F)cc3)ccc2O[C@H]1CN(C)Cc1ccc(-c2ccccc2)cc1,-0.229,-44.8,1.8
